# High-throughput results (PubChem)
# Most compounds without a hit are left out; they make up all but 3.5% or so of the library.
# MrgX1 PAM = human MrgX1 positive allosteric modulation, primary screen; 0.63% of 310,000 active; AID 588675; B-score at 10 µM; MrgX1-HEK293, Fluo-4 calcium flux, FDSS; active compounds read high;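 active = plate-corrected calcium response at least 3 library SD above typical, normal starting fluorescence, not activating the receptor alone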;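 also: compound read alongside a low EC10 to EC30 dose of BAM8-22 agonist; peak minus trough fluorescence over baseline measured at the second addition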
# RGS4 act = RGS4 potentiation or activation | B-score at 10 µM | 0.92% of 310,000 active | HEK293 M3R/inducible RGS4, carbachol calcium flux Fluo4; active compounds read low;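 active = B-score of the integrated calcium signal more than 4 SD below the library mean, with starting fluorescence not abnormally high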;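 also: negative B-score means reduced calcium response which marks RGS4 activation or potentiation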
#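 Assay system: Inducible-RGS4 HEK293 cells carrying M3 receptor | Schedule: Compound preincubation 20 min at room temperature before agonist | Signal: Kinetic calcium fluorescence imaging with Fluo4-AM dye, 2 µM | Read-out basis: B score from integrated fluorescence ratio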
# RGS4 inh = human RGS4 inhibition. AID 463165. HEK293 M3R/RGS4 inducible, Fluo-4 calcium flux; active compounds read high; triggered by carbachol at its EC20. B-score at 10 µM. 0.45% of 310,000 active;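 active = B-score, a plate-corrected calcium signal, over three deviations above library mean, with baseline fluorescence within five deviations of library mean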;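 also: RGS4 expression induced by doxycycline in cells with stable M3 receptor; B-score is computed from the integrated fluorescence ratio over baseline after carbachol; higher B-score means a larger calcium signal and so more RGS4 inhibition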
# Target sequence (P49798 whole entry, looked up): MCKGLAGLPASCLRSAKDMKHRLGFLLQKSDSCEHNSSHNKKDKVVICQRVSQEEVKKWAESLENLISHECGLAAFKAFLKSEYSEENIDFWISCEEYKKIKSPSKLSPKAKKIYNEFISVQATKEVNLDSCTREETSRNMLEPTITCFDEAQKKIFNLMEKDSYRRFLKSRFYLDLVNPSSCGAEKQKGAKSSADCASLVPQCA
# MrgX1 ag = human MrgX1 receptor agonism, primary screen | B-score at 10 µM | AID 588627 | 0.44% of 310,000 active | MrgX1-HEK293 cells, Fluo-4 calcium fluorescence, agonist mode; active compounds read high;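 active = calcium response B-score plate-corrected fluorescence ratio at least 3 library SD, with starting fluorescence B-score inside 5 SD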
#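 Assay system: MrgX1-expressing HEK293 cells / Amount: fifteen thousand cells per well / Doses: test compound in the initial addition of three / Timing: cells plated overnight, dye loaded 0.5 h 37 °C, 0.5 h room temperature / Technique: kinetic calcium dye fluorescence, Fluo-4 NW / Control set: positive and negative controls per plate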
# MrgX1 antagonist = blocks BAM8-22 activation of human MrgX1 receptor | Q96LB2 | MRGX1-HEK293 calcium flux, Fluo-4, BAM8-22 antagonism; active compounds read low | B-score at 10 µM | AID 588676 | 1.3% of 310,000 active;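 active = calcium-response B-score plate-corrected more than 3 library SD below zero, starting fluorescence within 5 deviations, no agonist response on first addition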;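 also: peak minus trough fluorescence over baseline after final BAM8-22 challenge near maximal dose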
# MrgX1 antag conf = reconfirmed antagonist of human MrgX1 receptor signaling; 19% of 2,300 active; shares compounds with MrgX1 antagonist; AID 602420; MrgX1-HEK293, BAM8-22 calcium flux, Fluo-4; active compounds read low; remaining BAM8-22 calcium response % of control (active compounds read low), % at 10 µM;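 active = remaining agonist calcium response no higher than 100% minus 3 SD of agonist-only control wells, with starting fluorescence near control levels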;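 also: agonist BAM8-22 given at a near maximal EC90 to ECmax level; peak minus minimum fluorescence divided by baseline after agonist addition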
# HEK293 Ca flux = MrgX1 antagonist counter-screen hit in parental HEK293 cells; Fluo-4 calcium fluorescence, FDSS; fluorescence ratio F(max-min)/F0 at 10 µM; shares compounds with MrgX1 antagonist; 2% of 4,000 active; AID 624111;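 active = duplicate-averaged calcium fluorescence ratio at least three times the standard deviation of buffer wells, a nonspecific response in parental cells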
# HEK293 Ca counter = activity in parental HEK293 cells without MrgX1; parental HEK293 calcium flux, Fluo-4 fluorescence ratio; active compounds read high; shares compounds with MrgX1 antagonist; fluorescence ratio F(max-min)/F0 at 10 µM; 0.4% of 4,000 active;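 active = calcium fluorescence ratio, averaged over duplicates, at least 3 SD of the buffer-well ratio, meaning a nonspecific response in receptor-free cells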;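 also: untransfected parental HEK293 lacking MrgX1 used as counterscreen for MrgX1 allosteric activators; fluorescence change taken during the second addition on a kinetic imager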
# HEK293 Ca cntr2 = MrgX1 activator counter-screen hit in parental HEK293 cells. shares compounds with MrgX1 antagonist. Fluo-4 calcium fluorescence (FDSS); active compounds read high. fluorescence ratio F(max-min)/F0 at 10 µM. 8.7% of 4,000 active;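 active = calcium fluorescence ratio at least three times the spread of buffer wells, meaning a non-specific response in parental cells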
# Active calls of the source: *; i = inactive; / = no result shown.
SMILES,MrgX1 PAM,RGS4 act,RGS4 inh,MrgX1 ag,MrgX1 antagonist,MrgX1 antag conf,HEK293 Ca flux,HEK293 Ca counter,HEK293 Ca cntr2
CC(C)(CNC(=O)c1ccc(NS(=O)(=O)c2ccc(Br)cc2)cc1)N1CCOCC1,i,i,i,i,-6.5*,51%*,i,i,i
CCOC(=O)c1cnc(-n2nc(C)cc2C)nc1Nc1ccc(OC)cc1,i,i,i,i,i,/,/,/,/
Cc1cc(C)cc(NC(=O)COC(=O)CCCNC(=O)c2ccc(Cl)cc2)c1,i,i,i,i,-9.7*,77%*,i,i,i
Cc1ccc(CSc2nnc(CCNC(=O)OC(C)(C)C)o2)cc1,i,i,i,i,i,/,/,/,/
O=C(NCc1nnc(SCC(=O)N2CCN(c3ccccc3)CC2)o1)c1c(F)cccc1F,i,i,i,i,-5.7*,i,i,i,i
CCCCOc1ccc(NC(=O)CSc2cccc3cccnc23)cc1,i,i,i,i,-6.7*,i,i,i,i
CCN=C1SC(C(=O)Nc2cc(Cl)cc(Cl)c2)CC(=O)N1CC (centres undefined),i,i,i,i,-5.3*,i,i,i,i
COc1ccc(Br)cc1CNC(=O)CCc1nc(-c2ccccc2F)no1,i,i,i,i,i,/,/,/,/
CCOC(=O)c1cnc2c(cnn2C)c1NCCC(O)C(F)(F)F (centres undefined),i,i,i,i,-4.8*,i,i,i,i
CN(C(=O)c1ccncc1)c1ccccc1,i,i,i,i,i,/,/,/,/
COc1cc(/C=N\NC(=O)C2COc3ccccc3O2)cc(OC)c1O (centres undefined),i,i,i,i,i,/,/,/,/
